ChEMBL document CHEMBL1149773, “Synthesis, determination of the lipophilicity, anticancer and antimicrobial properties of some fused 1,2,4-triazole derivatives” (Eur J Med Chem, 2008)
In brackets after ≈: the same amount, converted by molar mass.

What was measured:
[1] = Lipophilicity, log kw in dioxane aqueous system at pH 3.5; type: physicochemical; conditions: buffer
Procedure, shortened: (§1)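 RP-HPLC on an octadecyl silica column (150 × 4.6 mm, 5 µm) at 22 ± 1 °C, flow 1.0 mL min⁻¹, UV detection at 254 nm. Mobile phase was methanol, acetonitrile or dioxane with water and 0.01 M phosphate buffer pH 3.5 containing 0.05 M DEA. log k_W was extrapolated to pure water by regression.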

[2] = Lipophilicity, log kw in acetonitrile aqueous system at pH 3.5; type: physicochemical; procedure, shortened: as §1
[3] = Lipophilicity, log kw in methanol aqueous system at pH 3.5; type: physicochemical; procedure, shortened: as §1
[4] = Growth inhibition of human skin fibroblast at 126.7 uM; type: cell-based; conditions: human skin fibroblasts, read-out: GI
Procedure, shortened: (§2)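 Vero, LS180, SiHa, T47D or primary HSF cells were seeded at 10^4 cells per mL and preincubated in microtiter plates. Compounds were added at 10 or 50 µg mL⁻¹ (printed µM equivalents depend on the compound) and incubated 72 h. End-point was BrdU labelling read spectrophotometrically on an ELISA reader. Growth inhibition is % versus untreated controls; triplicates.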

[5] = Growth inhibition of african green monkey Vero cells at 25.3 uM; type: cell-based; conditions: chlorocebus sabaeus, read-out: GI; procedure, shortened: as §2
[6] = Growth inhibition of african green monkey Vero cells at 126.7 uM; type: cell-based; conditions: chlorocebus sabaeus, read-out: GI; procedure, shortened: as §2
[7] = Growth inhibition of human LS180 cells at 25.3 uM; type: functional; conditions: read-out: GI; procedure, shortened: as §2
[8] = Growth inhibition of human LS180 cells at 126.7 uM; type: functional; conditions: read-out: GI; procedure, shortened: as §2
SiHa [9] = test: Growth inhibition of human SiHa cells at 25.3 uM; type: functional; conditions: read-out: GI; procedure, shortened: as §2
SiHa [10] = test: Growth inhibition of human SiHa cells at 126.7 uM; type: functional; conditions: read-out: GI; procedure, shortened: as §2
T47D [11] = test: Growth inhibition of human T47D cells at 25.3 uM; type: functional; conditions: read-out: GI; procedure, shortened: as §2
T47D [12] = test: Growth inhibition of human T47D cells at 126.7 uM; type: functional; conditions: read-out: GI; procedure, shortened: as §2
[13] = Antiproliferative activity against human skin fibroblast assessed as cell viability at 1 uM by MTT assay; type: cell-based; conditions: human skin fibroblasts, read-out: Activity
Procedure, shortened: (§3)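 Log-phase cells, kept in supplemented RPMI 1640 (HSF in DMEM/10% FBS) at 37 °C, 5% CO2, were exposed 24 h to 1, 50 or 100 µM compound from DMSO. They were washed, given 0.5 mg/mL MTT in HEPES buffer pH 7.4 for 45 min at 37 °C, and formazan was dissolved in DMSO and read at 570 nm. Values are % viability versus control from three independent measurements.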

[14] = Antiproliferative activity against human skin fibroblast assessed as cell viability at 50 uM by MTT assay; type: cell-based; conditions: human skin fibroblasts, read-out: Activity
Procedure, shortened: (§4)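 MTT viability assay on primary human skin fibroblasts grown in DMEM with 10% FBS and penicillin/streptomycin. Compounds were dissolved in DMSO and given at 1, 50 or 100 µM for 24 h. Cells were washed in HEPES-buffered medium (pH 7.4) and then given MTT 0.5 mg mL⁻¹ for 45 min at 37 °C. Formazan was dissolved in DMSO and read at 570 nm. Viability is % of control; three independent measurements.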

[15] = Antiproliferative activity against human skin fibroblast assessed as cell viability at 100 uM by MTT assay; type: cell-based; conditions: human skin fibroblasts, read-out: Activity; procedure, shortened: as §4
[16] = Antiproliferative activity against human RPMI cells assessed as cell viability at 1 uM by MTT assay; type: functional; conditions: read-out: Activity; procedure, shortened: as §3
[17] = Antiproliferative activity against human RPMI cells assessed as cell viability at 50 uM by MTT assay; type: functional; conditions: read-out: Activity; procedure, shortened: as §3
[18] = Antiproliferative activity against human RPMI cells assessed as cell viability at 100 uM by MTT assay; type: functional; conditions: read-out: Activity; procedure, shortened: as §3
HeLa [19] = test: Antiproliferative activity against human HeLa cells assessed as cell viability at 1 uM by MTT assay; type: functional; conditions: read-out: Activity; procedure, shortened: as §3
HeLa [20] = test: Antiproliferative activity against human HeLa cells assessed as cell viability at 50 uM by MTT assay; type: functional; conditions: read-out: Activity; procedure, shortened: as §3
HeLa [21] = test: Antiproliferative activity against human HeLa cells assessed as cell viability at 100 uM by MTT assay; type: functional; conditions: read-out: Activity; procedure, shortened: as §3
[22] = Growth inhibition of human skin fibroblast at 25.3 uM; type: cell-based; conditions: human skin fibroblasts, read-out: GI; procedure, shortened: as §2
Pseudomonas aeruginosa [23] = test: Antimicrobial activity against Pseudomonas aeruginosa ATCC 27853 at 200 ug/mL by disc-diffusion method; type: functional; conditions: read-out: IZ
Procedure, shortened: (§5)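 Kirby–Bauer disc diffusion: 5 mm paper discs soaked in compound solution in DMSO (100 or 200 µg/mL; reference drugs 200 µg/mL) and laid on inoculated Mueller-Hinton agar (bacteria) or Sabouraud agar (C. albicans, Aspergillus). DMSO discs were the control. Plates ran 24 h at 35 °C. Inhibition zone diameter was scored 0–10 mm R, 11–16 mm I, 17–25 mm S; triplicate.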

Proteus vulgaris [24] = test: Antimicrobial activity against Proteus vulgaris at 100 ug/mL by disc-diffusion method; type: functional; conditions: read-out: IZ; procedure, shortened: as §5
Proteus vulgaris [25] = test: Antimicrobial activity against Proteus vulgaris at 200 ug/mL by disc-diffusion method; type: functional; conditions: read-out: IZ; procedure, shortened: as §5
Klebsiella pneumoniae [26] = test: Antimicrobial activity against Klebsiella pneumoniae at 100 ug/mL by disc-diffusion method; type: functional; conditions: read-out: IZ; procedure, shortened: as §5
Klebsiella pneumoniae [27] = test: Antimicrobial activity against Klebsiella pneumoniae at 200 ug/mL by disc-diffusion method; type: functional; conditions: read-out: IZ; procedure, shortened: as §5
Klebsiella aerogenes [28] = test: Antimicrobial activity against Enterobacter aerogenes at 100 ug/mL by disc-diffusion method; type: functional; conditions: read-out: IZ; procedure, shortened: as §5
Klebsiella aerogenes [29] = test: Antimicrobial activity against Enterobacter aerogenes at 200 ug/mL by disc-diffusion method; type: functional; conditions: read-out: IZ; procedure, shortened: as §5
Staphylococcus aureus [30] = test: Antimicrobial activity against Staphylococcus aureus ATCC 25923 at 100 ug/mL by disc-diffusion method; type: functional; conditions: read-out: IZ; procedure, shortened: as §5
Staphylococcus aureus [31] = test: Antimicrobial activity against Staphylococcus aureus ATCC 25923 at 200 ug/mL by disc-diffusion method; type: functional; conditions: read-out: IZ; procedure, shortened: as §5
[32] = tested on: Staphylococcus epidermidis; test: Antimicrobial activity against Staphylococcus epidermidis at 100 ug/mL by disc-diffusion method; type: functional; conditions: read-out: IZ; procedure, shortened: as §5
[33] = tested on: Staphylococcus epidermidis; test: Antimicrobial activity against Staphylococcus epidermidis at 200 ug/mL by disc-diffusion method; type: functional; conditions: read-out: IZ; procedure, shortened: as §5
Streptococcus pyogenes [34] = test: Antimicrobial activity against Streptococcus pyogenes at 100 ug/mL by disc-diffusion method; type: functional; conditions: read-out: IZ; procedure, shortened: as §5
Streptococcus pyogenes [35] = test: Antimicrobial activity against Streptococcus pyogenes at 200 ug/mL by disc-diffusion method; type: functional; conditions: read-out: IZ; procedure, shortened: as §5
Streptococcus agalactiae [36] = test: Antimicrobial activity against Streptococcus agalactiae at 100 ug/mL by disc-diffusion method; type: functional; conditions: read-out: IZ; procedure, shortened: as §5
Streptococcus agalactiae [37] = test: Antimicrobial activity against Streptococcus agalactiae at 200 ug/mL by disc-diffusion method; type: functional; conditions: read-out: IZ; procedure, shortened: as §5
Candida albicans [38] = test: Antimicrobial activity against Candida albicans ATCC 10231 at 100 ug/mL by disc-diffusion method; type: functional; conditions: read-out: IZ; procedure, shortened: as §5
Candida albicans [39] = test: Antimicrobial activity against Candida albicans ATCC 10231 at 200 ug/mL by disc-diffusion method; type: functional; conditions: read-out: IZ; procedure, shortened: as §5
Aspergillus sp. [40] = test: Antimicrobial activity against Aspergillus sp. at 100 ug/mL by disc-diffusion method; type: functional; conditions: read-out: IZ; procedure, shortened: as §5
Aspergillus sp. [41] = test: Antimicrobial activity against Aspergillus sp. at 200 ug/mL by disc-diffusion method; type: functional; conditions: read-out: IZ; procedure, shortened: as §5
Candida albicans [42] = test: Antimicrobial activity against Candida albicans ATCC 10231 after 24 hrs by microdilution assay; type: functional; conditions: ATCC 10231, 24 h
Escherichia coli [43] = test: Antimicrobial activity against Escherichia coli ATCC 25922 at 100 ug/mL by disc-diffusion method; type: functional; conditions: read-out: IZ; procedure, shortened: as §5
Escherichia coli [44] = test: Antimicrobial activity against Escherichia coli ATCC 25922 at 200 ug/mL by disc-diffusion method; type: functional; conditions: read-out: IZ; procedure, shortened: as §5
Pseudomonas aeruginosa [45] = test: Antimicrobial activity against Pseudomonas aeruginosa ATCC 27853 at 100 ug/mL by disc-diffusion method; type: functional; conditions: read-out: IZ; procedure, shortened: as §5
Staphylococcus aureus [46] = test: Antimicrobial activity against Staphylococcus aureus ATCC 25923 after 24 hrs by microdilution assay; type: functional; conditions: ATCC 25923, 24 h
Pseudomonas aeruginosa [47] = test: Antimicrobial activity against Pseudomonas aeruginosa ATCC 27853 after 24 hrs by microdilution assay; type: functional; conditions: ATCC 27853, 24 h

Clc1ccc(N2CCn3c(COc4ccc(Cl)cc4Cl)nnc32)cc1
logKw [1]: 4.15 | logKw [2]: 3.75 | logKw [3]: 4.85 | inhibition at 126.7 µM [4]: 10% | inhibition at 25.3 µM [5]: 20% | inhibition at 126.7 µM [6]: 28% | inhibition of growth at 25.3 µM [7]: 48% | inhibition of growth at 126.7 µM [8]: 54% | inhibition of growth at 25.3 µM (SiHa [9]): 35% | inhibition of growth at 126.7 µM (SiHa [10]): 41% | inhibition of growth at 25.3 µM (T47D [11]): 28% | inhibition of growth at 126.7 µM (T47D [12]): 48% | viability at 1 µM [13]: 83% | viability at 50 µM [14]: 83.9% | viability at 100 µM [15]: 86.8% | viability at 1 µM [16]: 98.4% | viability at 50 µM [17]: 24.4% | viability at 100 µM [18]: 24.5% | viability at 1 µM (HeLa [19]): 68.4% | viability at 50 µM (HeLa [20]): 59.9% | viability at 100 µM (HeLa [21]): 56.3% | inhibition at 25.3 µM [22]: 7%

Sc1nnc2n1CCN2c1ccc(Cl)cc1
zone of inhibition at 200 µg/mL (Pseudomonas aeruginosa [23]): 0 mm | zone of inhibition at 100 µg/mL (Proteus vulgaris [24]): 0 mm | zone of inhibition at 200 µg/mL (Proteus vulgaris [25]): 0 mm | zone of inhibition at 100 µg/mL (Klebsiella pneumoniae [26]): 0 mm | zone of inhibition at 200 µg/mL (Klebsiella pneumoniae [27]): 0 mm | zone of inhibition at 100 µg/mL (Klebsiella aerogenes [28]): 0 mm | zone of inhibition at 200 µg/mL (Klebsiella aerogenes [29]): 0 mm | zone of inhibition at 100 µg/mL (Staphylococcus aureus [30]): 0 mm | zone of inhibition at 200 µg/mL (Staphylococcus aureus [31]): 0 mm | zone of inhibition at 100 µg/mL [32]: 0 mm | zone of inhibition at 200 µg/mL [33]: 0 mm | zone of inhibition at 100 µg/mL (Streptococcus pyogenes [34]): 0 mm | zone of inhibition at 200 µg/mL (Streptococcus pyogenes [35]): 0 mm | zone of inhibition at 100 µg/mL (Streptococcus agalactiae [36]): 0 mm | zone of inhibition at 200 µg/mL (Streptococcus agalactiae [37]): 0 mm | zone of inhibition at 100 µg/mL (Candida albicans [38]): 17 mm | zone of inhibition at 200 µg/mL (Candida albicans [39]): 17 mm | zone of inhibition at 100 µg/mL (Aspergillus sp. [40]): 0 mm | zone of inhibition at 200 µg/mL (Aspergillus sp. [41]): 0 mm | MIC (Candida albicans [42]): 30.9 µM (≈ 7.81 µg/mL) | logKw [1]: -0.09 | zone of inhibition at 100 µg/mL (Escherichia coli [43]): 0 mm | zone of inhibition at 200 µg/mL (Escherichia coli [44]): 0 mm | zone of inhibition at 100 µg/mL (Pseudomonas aeruginosa [45]): 0 mm

O=C(N[C@H](CO)[C@H](O)c1ccc([N+](=O)[O-])cc1)C(Cl)Cl [CHLORAMPHENICOL]
MIC (Staphylococcus aureus [46]): 12.4 µM (≈ 4.01 µg/mL) | MIC (Pseudomonas aeruginosa [47]): > 387 µM
